Measurements gathered from unrelated publications.
Each line is one published result; the experiments were not run side by side.
KIT: Mast/stem cell growth factor receptor Kit (KIT, Homo sapiens, UniProt P10721)
KIT V559D/V654A: Mast/stem cell growth factor receptor Kit (KIT, Homo sapiens, UniProt P10721, V559D/V654A)
KIT V559D: Mast/stem cell growth factor receptor Kit (KIT, Homo sapiens, UniProt P10721, V559D)
KIT L576P: Mast/stem cell growth factor receptor Kit (KIT, Homo sapiens, UniProt P10721, L576P)
KIT T670I/V559D: Mast/stem cell growth factor receptor Kit (KIT, Homo sapiens, UniProt P10721, T670I/V559D)
KIT autoinhibited: Mast/stem cell growth factor receptor Kit, autoinhibited (KIT, Homo sapiens, UniProt P10721)
KIT A829P: Mast/stem cell growth factor receptor Kit (KIT, Homo sapiens, UniProt P10721, A829P)
KIT D816V: Mast/stem cell growth factor receptor Kit (KIT, Homo sapiens, UniProt P10721, D816V)

SMILES | target | test | conditions | remaining binding
NS(=O)(=O)c1cc(NC(=O)Cc2ccccc2)ccc1Oc1cccc(Cl)c1 | KIT | cell-free assay, competition with immobilised ligand | 1 µM | 89%
F[C@@H]1CCN(c2nccc(-c3cnn4ncccc34)n2)C1 | KIT V559D/V654A | binding | 1 µM | 74%
C[C@@H](c1cccc(C#N)c1)n1cc(Cl)cc(C(N)=O)c1=N | KIT V559D | cell-free assay, competition with immobilised ligand | 1 µM | 93%
O=C(Nc1c[nH]nc1C(=O)NC1CCNCC1)c1cc(F)cc(F)c1 | KIT L576P | binding, competition with immobilised ligand | 1 µM | 100%
c1cncc(-c2cccc(Nc3nccc(NC4CCCCC4)n3)c2)c1 | KIT T670I/V559D | binding, competition with immobilised ligand | 10 µM | 29%
Nc1ncc2c(n1)-c1c([nH]c3ccc(C#CC4CC4)cc13)CCCC2 | KIT autoinhibited | binding, competition with immobilised ligand | 1 µM | 86%
O=C(Nc1cnc(Oc2ccc(F)cc2)nc1)N1CCc2ncccc2[C@@H]1c1ccc(F)cc1 | KIT T670I/V559D | cell-free assay, competition with immobilised ligand | 1 µM | 84%
CN(CCCC(F)(F)F)c1nccc(-c2cnn3ncccc23)n1 | KIT V559D | binding | 1 µM | 100%
C[C@@H](c1ccc(-n2cnc3c(N)ncnc32)cc1)N1CCc2nn(C)c(Cc3ccccc3)c2C1=O | KIT autoinhibited | binding, competition with immobilised ligand | 0.1 µM | 97%
COc1ccc2c(O[C@@H]3C[C@H]4C(=O)N[C@]5(C(=O)O)CC5/C=C\CCCCC[C@H](NC(=O)OC5CCCC5)C(=O)N4C3)cc(-c3csc(NC(=O)C(C)C)n3)nc2c1C (stereo partly shown) | KIT | cell-free assay, competition with immobilised ligand | 1 µM | 100%
O=C(NCCCN1CCOCC1)c1ccc(Nc2nccc(-c3cc4ccccc4s3)n2)cc1 | KIT L576P | binding, competition with immobilised ligand | 1 µM | 8.7%
O=C(NCC1CCOCC1)c1n[nH]cc1NC(=O)c1c(F)cccc1F | KIT V559D/V654A | binding, competition with immobilised ligand | 1 µM | 90%
CNC(=O)Nc1ccc2c(c1)CC[C@@]21OC(=O)N(CC(=O)N(Cc2ccc(F)cc2)[C@@H](C)C(F)(F)F)C1=O | KIT V559D | cell-free assay, competition with immobilised ligand | 1 µM | 100%
c1cnn2ncc(-c3ccnc(N4CCC45COC5)n3)c2c1 | KIT L576P | binding | 1 µM | 70%
C[C@@H]1CN(c2cc(-c3n[nH]c4ccc(OC5(C)CC5)cc34)ncn2)C[C@H](C)O1 | KIT V559D | cell-free assay, competition with immobilised ligand | 0.1 µM | 100%
N[C@@H]1CCN(c2nccc(-c3cnn4ncccc34)n2)C1 | KIT A829P | binding | 1 µM | 100%

SMILES | target | test | conditions | remaining binding
O=C(NCCCN1CCOCC1)c1ccc(Nc2ncc(Cl)c(-c3ccc(Cl)s3)n2)cc1 | KIT L576P | binding, competition with immobilised ligand | 1 µM | 2.8%
C=CC(=O)N1CCC(C(=O)NCC(=O)N2CCN(c3nc(-c4cnc(N)nc4C(F)F)nc(N4CCOCC4)n3)CC2)CC1 | KIT A829P | binding, competition with immobilised ligand | 1 µM | 100%
CN([C@@H]1CCc2c(CC(=O)O)c3ccccc3n2C1)S(=O)(=O)c1ccc(F)cc1 | KIT T670I/V559D | cell-free assay, competition with immobilised ligand | 1 µM | 100%
C[C@H]1CCN(c2nccc(-c3cnn4ncccc34)n2)C1 | KIT L576P | binding | 1 µM | 67%
C[C@@]1(Cc2ccc(C#N)cc2)C(=O)N(c2cc(Cl)cc(Cl)c2)c2ncc(C(=O)NC3(c4nc(C5CCC5)no4)CC3)n21 | KIT D816V | cell-free assay, competition with immobilised ligand | 1 µM | 100%
Cc1cnn2ncc(-c3ccnc(N(C)C)n3)c2c1 | KIT V559D/V654A | binding | 1 µM | 100%
COc1cnc(Nc2cccc(S(N)(=O)=O)c2)nc1N1CCN(c2ccccc2)C(=O)C1 | KIT L576P | binding, competition with immobilised ligand | 1 µM | 100%
O=C(c1ccc(Nc2ncc(Cl)c(-c3cc4ccccc4s3)n2)cc1)N1CCC(N2CCCC2)CC1 | KIT | binding, competition with immobilised ligand | 1 µM | 18%
CN(C)c1ncc(F)c(-c2cnn3ncccc23)n1 | KIT D816V | binding | 1 µM | 91%
O=C(c1ccc(Nc2ncc(Cl)c(-c3ccc(Cl)s3)n2)cc1)N1CCC(N2CCCC2)CC1 | KIT | binding, competition with immobilised ligand | 1 µM | 0.05%
CNC(=O)[C@@H]1CC[C@@H](n2c(-c3ccc4cnccc4c3)nc3ccc(C(=O)NCc4cccc(C(N)=O)c4)cc32)C1 | KIT T670I/V559D | binding, competition with immobilised ligand | 1 µM | 100%
Cc1cnc(Nc2ccc(C(=O)N3CCC(N4CCCC4)CC3)cc2)nc1-c1cc2ccccc2s1 | KIT A829P | binding, competition with immobilised ligand | 1 µM | 7.2%
CCN1CCN(Cc2ccc(C(=O)Nc3ccc(C)c(Oc4ccc5c(c4)CC(=O)N5)c3)cc2C(F)(F)F)CC1 | KIT V559D/V654A | binding, competition with immobilised ligand | 1 µM | 24%
O=C(c1ccc(Nc2nccc(-c3cc4ccccc4s3)n2)cc1)N1CCC(N2CCCC2)CC1 | KIT V559D | binding, competition with immobilised ligand | 1 µM | 18%
COc1cnc(Nc2cccc(S(N)(=O)=O)c2)nc1N1CCN(c2ccccc2)CC1 | KIT | binding, competition with immobilised ligand | 1 µM | 93%
